Calls of active or inactive are those of the source. The rule behind the calls is not given here.
Tests used:
Mus musculus [1] = test: Neurotoxicity against Mus musculus C57BL/6 (mouse) assessed as tonic paralysis at 500 pmol, icv measured after 4 hr; type: toxicity, organism-based; conditions: in vivo, icv_or_intrathecal
Mus musculus [2] = test: Neurotoxicity against Mus musculus C57BL/6 (mouse) assessed as respiratory paralysis at 500 pmol, icv; type: toxicity, organism-based; conditions: in vivo, icv_or_intrathecal
Method in brief: (§1)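 Female C57BL/6 mice (~20 g) lightly anesthetized with diethylether. 5 µl of sample in BSA solution injected into the left cerebral ventricle. Posture, behavior and neurotoxic signs observed; n = 2.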

[3] = Inhibition of transient A type potassium channel IK(A) in Periplaneta americana (American cockroach) DUM neurons assessed as effect on voltage-dependent activation at 330 nM measured at holding potential -90 mV depolarized to +40 mV with 100 ms increments after 10 min by whole cell patch clamp …
Mus musculus [4] = test: Neurotoxicity against Mus musculus C57BL/6 (mouse) assessed as ataxia at 500 pmol, icv; type: toxicity, organism-based; conditions: in vivo, icv_or_intrathecal; method in brief: as §1
[5] = Inhibition of delayed rectifier potassium channel IK(DR) in Periplaneta americana (American cockroach) DUM neurons assessed as effect on voltage-dependent activation at 330 nM measured at holding potential -90 mV depolarized to +40 mV with 100 ms increments after 10 min by whole cell voltage clamp …
[6] = Inhibition of delayed rectifier potassium channel IK(DR) in Periplaneta americana (American cockroach) DUM neurons at 330 nM measured at holding potential -90 mV depolarized to +30 mV after 10 min by whole cell voltage clamp assay in presence of CdCl2 and ChTx relative to control
[7] = biological target: Voltage-dependent calcium channel alpha-1 subunit (Blattella germanica) (UniProt O18323); test: Inhibition of high voltage activated Cav channel in Periplaneta americana (American cockroach) DUM neurons assessed as effect on voltage-dependent activation at 330 nM measured at holding potential -90 mV depolarized to +70 mV with 10 mV increments after 10 min by whole cell patch clamp assay
Method in brief: (§2)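 Ba2+ currents through M-LVA and HVA Cav channels recorded by whole-cell clamp in cockroach DUM neurons at 20–23°C. Toxin applied for 10 min via a perfusion needle. Peak IBa measured relative to control. For activation, steps from Vh -90 mV to +70 mV in 10-mV increments at 0.1 Hz. P-P/4 leak subtraction; n = 3.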

Mus musculus [8] = test: Neurotoxicity against Mus musculus C57BL/6 (mouse) assessed as cyanosis at 500 pmol, icv measured after 4 hr; type: toxicity, organism-based; conditions: in vivo, icv_or_intrathecal
[9] = biological target: Voltage-dependent calcium channel alpha-1 subunit (Blattella germanica) (UniProt O18323); test: Inhibition of voltage-gated calcium channel Cav-mediated late-sustained current in Periplaneta americana (American cockroach) DUM neurons assessed as measured at holding potential -80 mV depolarized to +40 mV after 10 min by whole cell patch clamp assay in presence of CdCl2
Method in brief: (§3)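 BK(Ca) current in DUM neurons with 5 mM 4-AP in the bath. Toxin perfused for 10 min or to equilibrium; then 1 mM CdCl2 plus 30 nM ChTx added, and the residual current subtracted. 100-ms steps from Vh -80 mV to +30 mV, or to +40 mV in 10-mV increments for I–V. Peak (fast-transient) and 100-ms (late) amplitudes measured. IC50 from logistic fit; n = 3–6.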

[10] = biological target: Voltage-dependent calcium channel alpha-1 subunit (Blattella germanica) (UniProt O18323); test: (§4) Inhibition of voltage-gated calcium channel Cav-mediated fast-transient current in Periplaneta americana (American cockroach) DUM neurons assessed as effect on voltage-dependent activation at 25 nM measured at holding potential -80 mV in 10 mV increments depolarized to +40 mV after 10 min by whole cell patch clamp assay in presence of CdCl2; method in brief: as §3
Gryllus bimaculatus [11] = test: Neurotoxicity against third-instar nymph stage of Gryllus bimaculatus (cricket) assessed as mortality at 1.1 nmol/g measured at 15 min; type: functional, organism-based
[12] = biological target: Voltage-dependent calcium channel alpha-1 subunit (Blattella germanica) (UniProt O18323); test: Inhibition of mid-low voltage activated Cav channel in Periplaneta americana (American cockroach) DUM neurons assessed as effect on voltage-dependent activation at 330 nM measured at holding potential -90 mV depolarized to +70 mV with 10 mV increments after 10 min by whole cell patch clamp assay; method in brief: as §2
Mus musculus [13] = test: Neurotoxicity against Mus musculus C57BL/6 (mouse) assessed as cyanosis at 500 pmol, icv; type: toxicity, organism-based; conditions: in vivo, icv_or_intrathecal; method in brief: as §1
[14] = biological target: Voltage-dependent calcium channel alpha-1 subunit (Blattella germanica) (UniProt O18323); test: as §4, with “late-sustained” for “fast-transient”
[15] = biological target: Voltage-gated sodium channel Nav1 alpha subunit (Periplaneta americana) (UniProt D0E0C1); test: Inhibition of Nav channel in Periplaneta americana (American cockroach) DUM neurons assessed as effect on voltage-dependent activation at 330 nM measured at holding potential -90 mV depolarised to +70 mV with 10 mV increments for 10 min by whole cell patch clamp assay
Method in brief: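 Whole-cell voltage clamp of TTX-sensitive Na+ current in DUM neurons isolated from adult cockroaches and kept no longer than 24 h at 30°C. Bath (mM): NaCl 80, CsCl 5, CaCl2 1.8, TEA-Cl 50, 4-AP 5, HEPES 10, NiCl2 0.1, CdCl2 1, pH 7.4. Vh -90 mV; test pulse to -10 mV, or steps to +70 mV in 10-mV increments at 0.1 Hz. P-P/4 leak subtraction; 20–23°C.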

Gryllus bimaculatus [16] = test: Neurotoxicity against third-instar nymph stage of Gryllus bimaculatus (cricket) assessed as paralysis at 1.1 nmol/g measured within 5 min; type: functional, organism-based
[17] = biological target: Voltage-dependent calcium channel alpha-1 subunit (Blattella germanica) (UniProt O18323); test: Inhibition of voltage-gated calcium channel Cav-mediated fast-transient current in Periplaneta americana (American cockroach) DUM neurons assessed as measured at holding potential -80 mV depolarized to +40 mV after 10 min by whole cell patch clamp assay in presence of CdCl2; method in brief: as §3
Mus musculus [18] = test: Neurotoxicity against Mus musculus C57BL/6 (mouse) assessed as extension of toes at 500 pmol, icv; type: toxicity, organism-based; conditions: in vivo, icv_or_intrathecal; method in brief: as §1
Mus musculus [19] = test: Neurotoxicity against Mus musculus C57BL/6 (mouse) assessed as tonic paralysis at 500 pmol, icv; type: toxicity, organism-based; conditions: in vivo, icv_or_intrathecal; method in brief: as §1
[20] = Reversible inhibition of Potassium channel Kv in Periplaneta americana (American cockroach) DUM neurons at 330 nM measured at holding potential -90 mV depolarized to +30 mV after 10 min by whole cell patch clamp assay relative to control
Mus musculus [21] = test: Neurotoxicity against Mus musculus C57BL/6 (mouse) assessed as convulsion at 500 pmol, icv; type: toxicity, organism-based; conditions: in vivo, icv_or_intrathecal; method in brief: as §1
Mus musculus [22] = test: Neurotoxicity against Mus musculus C57BL/6 (mouse) assessed as extension of leg at 500 pmol, icv; type: toxicity, organism-based; conditions: in vivo, icv_or_intrathecal; method in brief: as §1
Mus musculus [23] = test: Neurotoxicity against Mus musculus C57BL/6 (mouse) assessed as tail erection at 500 pmol, icv; type: toxicity, organism-based; conditions: in vivo, icv_or_intrathecal; method in brief: as §1
[24] = Inhibition of transient A type potassium channel IK(A) in Periplaneta americana (American cockroach) DUM neurons at 330 nM measured at holding potential -90 mV depolarized to +30 mV after 10 min by whole cell patch clamp assay in presence of CdCl2 and ChTx
[25] = biological target: Voltage-gated sodium channel Nav1 alpha subunit (Periplaneta americana) (UniProt D0E0C1); conditions: 300 nM

Sequence of Voltage-dependent calcium channel alpha-1 subunit (Blattella germanica) (O18323 as listed by the source): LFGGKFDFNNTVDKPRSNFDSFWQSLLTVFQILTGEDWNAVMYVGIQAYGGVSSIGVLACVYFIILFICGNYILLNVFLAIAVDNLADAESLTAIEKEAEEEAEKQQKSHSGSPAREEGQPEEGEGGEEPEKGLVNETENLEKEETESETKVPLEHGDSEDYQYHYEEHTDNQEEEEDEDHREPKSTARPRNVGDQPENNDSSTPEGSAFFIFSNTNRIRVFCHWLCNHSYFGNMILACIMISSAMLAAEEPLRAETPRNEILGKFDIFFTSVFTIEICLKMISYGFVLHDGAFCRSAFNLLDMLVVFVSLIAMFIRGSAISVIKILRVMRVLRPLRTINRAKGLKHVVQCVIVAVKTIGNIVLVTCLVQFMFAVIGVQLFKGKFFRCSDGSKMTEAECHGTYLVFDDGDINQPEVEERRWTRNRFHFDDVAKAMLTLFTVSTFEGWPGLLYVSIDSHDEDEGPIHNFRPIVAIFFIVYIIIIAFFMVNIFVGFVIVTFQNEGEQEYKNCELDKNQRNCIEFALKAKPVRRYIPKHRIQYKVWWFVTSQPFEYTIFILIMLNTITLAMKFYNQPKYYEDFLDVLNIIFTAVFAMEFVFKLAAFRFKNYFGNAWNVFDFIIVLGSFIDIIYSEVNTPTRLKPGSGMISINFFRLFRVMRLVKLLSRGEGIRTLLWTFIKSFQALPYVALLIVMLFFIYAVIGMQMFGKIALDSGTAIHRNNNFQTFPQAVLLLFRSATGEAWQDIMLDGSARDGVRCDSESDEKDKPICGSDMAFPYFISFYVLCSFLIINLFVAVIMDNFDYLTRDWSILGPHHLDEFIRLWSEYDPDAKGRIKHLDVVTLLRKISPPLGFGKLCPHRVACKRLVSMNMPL
Sequence of Voltage-gated sodium channel Nav1 alpha subunit (Periplaneta americana) (D0E0C1 as listed by the source): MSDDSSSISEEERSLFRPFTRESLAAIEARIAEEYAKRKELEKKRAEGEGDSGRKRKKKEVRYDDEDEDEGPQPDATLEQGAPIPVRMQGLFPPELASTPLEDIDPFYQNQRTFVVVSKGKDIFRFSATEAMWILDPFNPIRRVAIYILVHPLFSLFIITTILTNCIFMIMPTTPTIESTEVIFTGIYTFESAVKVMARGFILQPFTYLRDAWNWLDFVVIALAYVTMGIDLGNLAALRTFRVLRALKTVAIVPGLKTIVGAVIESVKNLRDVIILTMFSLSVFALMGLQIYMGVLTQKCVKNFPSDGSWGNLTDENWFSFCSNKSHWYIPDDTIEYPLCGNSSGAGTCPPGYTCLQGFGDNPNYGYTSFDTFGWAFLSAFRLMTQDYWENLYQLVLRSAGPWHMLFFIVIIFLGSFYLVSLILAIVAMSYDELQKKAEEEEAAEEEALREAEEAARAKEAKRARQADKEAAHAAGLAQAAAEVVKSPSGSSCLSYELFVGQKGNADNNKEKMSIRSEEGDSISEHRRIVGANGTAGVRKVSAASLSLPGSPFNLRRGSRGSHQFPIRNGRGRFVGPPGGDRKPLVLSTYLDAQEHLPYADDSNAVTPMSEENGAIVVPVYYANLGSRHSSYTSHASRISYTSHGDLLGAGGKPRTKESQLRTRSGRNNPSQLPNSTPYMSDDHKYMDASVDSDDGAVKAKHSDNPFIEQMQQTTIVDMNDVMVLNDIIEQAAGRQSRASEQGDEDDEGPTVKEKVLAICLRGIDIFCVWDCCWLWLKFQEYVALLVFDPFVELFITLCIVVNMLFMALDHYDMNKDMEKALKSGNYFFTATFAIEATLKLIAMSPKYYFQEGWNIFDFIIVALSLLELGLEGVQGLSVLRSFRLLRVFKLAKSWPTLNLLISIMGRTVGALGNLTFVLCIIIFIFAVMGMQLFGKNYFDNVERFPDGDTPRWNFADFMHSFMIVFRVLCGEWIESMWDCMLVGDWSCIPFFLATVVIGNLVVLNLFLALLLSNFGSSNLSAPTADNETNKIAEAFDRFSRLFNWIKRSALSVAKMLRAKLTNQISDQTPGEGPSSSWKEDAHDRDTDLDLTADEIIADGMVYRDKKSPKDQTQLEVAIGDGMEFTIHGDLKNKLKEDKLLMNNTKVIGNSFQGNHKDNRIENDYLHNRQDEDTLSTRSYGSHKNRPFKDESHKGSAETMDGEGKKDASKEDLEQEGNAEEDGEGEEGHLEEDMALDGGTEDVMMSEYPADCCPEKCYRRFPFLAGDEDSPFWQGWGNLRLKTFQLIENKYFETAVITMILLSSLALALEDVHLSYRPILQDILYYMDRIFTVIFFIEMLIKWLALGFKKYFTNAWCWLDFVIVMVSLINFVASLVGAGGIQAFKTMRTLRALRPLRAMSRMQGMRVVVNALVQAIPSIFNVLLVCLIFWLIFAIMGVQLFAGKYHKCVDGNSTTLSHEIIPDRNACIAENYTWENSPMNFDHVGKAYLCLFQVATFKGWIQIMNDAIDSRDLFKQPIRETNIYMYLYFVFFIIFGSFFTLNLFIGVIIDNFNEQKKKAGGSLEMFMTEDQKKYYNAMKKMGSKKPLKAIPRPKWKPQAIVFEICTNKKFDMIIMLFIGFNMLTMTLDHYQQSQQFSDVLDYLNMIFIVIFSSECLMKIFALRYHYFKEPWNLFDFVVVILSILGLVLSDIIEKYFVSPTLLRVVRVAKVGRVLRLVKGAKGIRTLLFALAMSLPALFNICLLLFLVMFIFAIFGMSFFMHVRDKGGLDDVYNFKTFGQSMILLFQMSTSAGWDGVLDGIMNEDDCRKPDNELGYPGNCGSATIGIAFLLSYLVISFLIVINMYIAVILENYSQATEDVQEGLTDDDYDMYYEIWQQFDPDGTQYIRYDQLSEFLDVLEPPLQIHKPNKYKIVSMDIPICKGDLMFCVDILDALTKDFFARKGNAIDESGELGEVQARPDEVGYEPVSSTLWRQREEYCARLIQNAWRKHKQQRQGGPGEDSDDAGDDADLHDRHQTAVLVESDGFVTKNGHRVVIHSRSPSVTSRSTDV

CSCC[C@@H]1NC(=O)[C@H](CCCCN)NC(=O)[C@H](Cc2ccccc2)NC(=O)[C@H](CCC(N)=O)NC(=O)[C@@H](NC(=O)[C@@H](N)Cc2ccc(O)cc2)CSSC[C@@H]2NC(=O)[C@@H]3CSSC[C@@H](C(=O)N[C@@H](CCCCN)C(=O)N[C@@H](CC(C)C)C(=O)N[C@@H](CC(N)=O)C(=O)N[C@@H](CC(C)C)C(=O)O)NC(=O)[C@H](Cc4c[nH]c5ccccc45)NC(=O)[C@H](CC(C)C)NC(=O)[C@H](CCCNC(=N)N)NC(=O)[C@H](CSSC[C@H](NC(=O)[C@H]([C@@H](C)O)NC(=O)[C@H](Cc4c[nH]c5ccccc45)NC1=O)C(=O)N[C@@H](CC(=O)O)C(=O)N[C@@H](CO)C(=O)N[C@@H](CCC(=O)O)C(=O)N[C@@H](CCCNC(=N)N)C(=O)N[C@@H](CCCCN)C(=O)N3)NC(=O)[C@H](C(C)C)NC(=O)[C@H](CCSC)NC(=O)[C@H](CC(=O)O)NC(=O)[C@H](CCC(=O)O)NC2=O
Activity (Mus musculus [1]): Non-toxic
Activity (Mus musculus [2]): Toxic
inhibition [3]: inactive
Activity (Mus musculus [4]): Toxic
inhibition [5]: inactive
inhibition [6]: inactive
inhibition [7]: inactive
Activity (Mus musculus [8]): Non-toxic
inhibition [9]: Dose-dependent effect
inhibition [10]: inactive
Activity (Gryllus bimaculatus [11]): Active
inhibition [12]: inactive
Activity (Mus musculus [13]): Toxic
inhibition [14]: inactive
inhibition [15]: inactive
Activity (Gryllus bimaculatus [16]): Active
inhibition [17]: Dose-dependent effect
Activity (Mus musculus [18]): Toxic
Activity (Mus musculus [19]): Toxic
inhibition [20]: Active
Activity (Mus musculus [21]): Toxic
Activity (Mus musculus [22]): Toxic
Activity (Mus musculus [23]): Toxic
inhibition [24]: inactive

NC1=N[C@H](O)[C@H]2[C@H]3O[C@]4(O)O[C@@H]([C@@H](O)[C@@]2(N1)[C@@H]4O)[C@]3(O)CO
inhibition [25]: Active

From ChEMBL document CHEMBL3045866, “A novel family of insect-selective peptide neurotoxins targeting insect large-conductance calcium-activated K+ channels isolated from the venom of the theraphosid spider Eucratoscelus constrictus” (Mol Pharmacol, 2011)
